Drawing on ChEMBL document CHEMBL3739286, “Betulinic acid derived hydroxamates and betulin derived carbamates are interesting scaffolds for the synthesis of novel cytotoxic compounds” (Eur J Med Chem, 2015), this text covers EC50 for five compounds.

The first assay relates to MCF7. As to the kind of experiment: Cytotoxicity against human MCF7 cells after 96 hrs by SRB assay. It is filed as functional, cell-based. The conditions noted are these: Homo sapiens, MCF7, 96 h; read-out: EC50. The gist of the method:
(§1)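 Photometric sulforhodamine B read-out of antiproliferative effect after 96 h of continuous treatment; EC₅₀ values in µM, averaged from three independent experiments each run in triplicate; the assay cut-off is EC₅₀ > 30 µM. Human tumour lines are tested alongside nonmalignant mouse NIH 3T3 fibroblasts.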
(In SRB staining, fixed cells bind dye roughly in proportion to their protein.)
For `C=C(C)[C@@H]1CC[C@]2(COC(=O)NCCC)CC[C@]3(C)[C@H](CC[C@@H]4[C@@]5(C)CC[C@H](O)C(C)(C)[C@@H]5CC[C@]43C)[C@@H]12`, the 50% effective concentration (EC50) was 15.5 µM.

As to `C=C(C)[C@@H]1CC[C@]2(COC(=O)NCCCCCC)CC[C@]3(C)[C@H](CC[C@@H]4[C@@]5(C)CCC(=O)C(C)(C)[C@@H]5CC[C@]43C)[C@@H]12`, the concentration giving a half-maximal response (EC50) is above 30 µM.

For the compound `C=C(C)[C@@H]1CC[C@]2(COC(=O)NCCCC)CC[C@]3(C)[C@H](CC[C@@H]4[C@@]5(C)CCC(=O)C(C)(C)[C@@H]5CC[C@]43C)[C@@H]12`, the EC50 is above 30 µM.

Turning to `C=C(C)[C@@H]1CC[C@]2(COC(=O)NCC)CC[C@]3(C)[C@H](CC[C@@H]4[C@@]5(C)CC[C@H](O)C(C)(C)[C@@H]5CC[C@]43C)[C@@H]12`, the concentration for a half-maximal effect (EC50) is 12.1 µM.

For `C=C(C)[C@@H]1CC[C@]2(COC(=O)NCCC)CC[C@]3(C)[C@H](CC[C@@H]4[C@@]5(C)CCC(=O)C(C)(C)[C@@H]5CC[C@]43C)[C@@H]12`, the concentration for a half-maximal effect (EC50) was above 30 µM.

The subject of another assay is A549. Nature of the assay: Cytotoxicity against human A549 cells after 96 hrs by SRB assay. It is filed as functional, cell-based. The conditions noted are these: Homo sapiens, A549, 96 h; read-out: EC50. The gist of the method: as §1
With `C=C(C)[C@@H]1CC[C@]2(COC(=O)NCCC)CC[C@]3(C)[C@H](CC[C@@H]4[C@@]5(C)CC[C@H](O)C(C)(C)[C@@H]5CC[C@]43C)[C@@H]12`, the concentration giving a half-maximal response (EC50) turned out to be 14.2 µM.

As to `C=C(C)[C@@H]1CC[C@]2(COC(=O)NCCCCCC)CC[C@]3(C)[C@H](CC[C@@H]4[C@@]5(C)CCC(=O)C(C)(C)[C@@H]5CC[C@]43C)[C@@H]12`, the EC50 was above 30 µM.

For the compound `C=C(C)[C@@H]1CC[C@]2(COC(=O)NCCCC)CC[C@]3(C)[C@H](CC[C@@H]4[C@@]5(C)CCC(=O)C(C)(C)[C@@H]5CC[C@]43C)[C@@H]12`, the concentration giving a half-maximal response (EC50) was above 30 µM.

Consider `C=C(C)[C@@H]1CC[C@]2(COC(=O)NCC)CC[C@]3(C)[C@H](CC[C@@H]4[C@@]5(C)CC[C@H](O)C(C)(C)[C@@H]5CC[C@]43C)[C@@H]12`, for which the half-maximal effective concentration (EC50) came out at 12 µM.

In the case of `C=C(C)[C@@H]1CC[C@]2(COC(=O)NCCC)CC[C@]3(C)[C@H](CC[C@@H]4[C@@]5(C)CCC(=O)C(C)(C)[C@@H]5CC[C@]43C)[C@@H]12`, the EC50 is above 30 µM.

For a further assay, the system named is A2780. Nature of the assay: Cytotoxicity against human A2780 cells after 96 hrs by SRB assay. The conditions noted are these: Homo sapiens, A2780, 96 h; read-out: EC50. Type of assay: functional, cell-based. The gist of the method: as §1
For `C=C(C)[C@@H]1CC[C@]2(COC(=O)NCCC)CC[C@]3(C)[C@H](CC[C@@H]4[C@@]5(C)CC[C@H](O)C(C)(C)[C@@H]5CC[C@]43C)[C@@H]12`, the concentration giving a half-maximal response (EC50) is 10.6 µM.

As to `C=C(C)[C@@H]1CC[C@]2(COC(=O)NCCCCCC)CC[C@]3(C)[C@H](CC[C@@H]4[C@@]5(C)CCC(=O)C(C)(C)[C@@H]5CC[C@]43C)[C@@H]12`, the 50% effective concentration (EC50) is above 30 µM.

Take `C=C(C)[C@@H]1CC[C@]2(COC(=O)NCCCC)CC[C@]3(C)[C@H](CC[C@@H]4[C@@]5(C)CCC(=O)C(C)(C)[C@@H]5CC[C@]43C)[C@@H]12`: the concentration giving a half-maximal response (EC50) was above 30 µM.

As to `C=C(C)[C@@H]1CC[C@]2(COC(=O)NCC)CC[C@]3(C)[C@H](CC[C@@H]4[C@@]5(C)CC[C@H](O)C(C)(C)[C@@H]5CC[C@]43C)[C@@H]12`, the 50% effective concentration (EC50) stood at 4.6 µM.

On to `C=C(C)[C@@H]1CC[C@]2(COC(=O)NCCC)CC[C@]3(C)[C@H](CC[C@@H]4[C@@]5(C)CCC(=O)C(C)(C)[C@@H]5CC[C@]43C)[C@@H]12`, for which the half-maximal effective concentration (EC50) was above 30 µM.

Another assay concerns HT-29. Nature of the assay: Cytotoxicity against human HT-29 cells after 96 hrs by SRB assay. It is filed as functional, cell-based. The conditions noted are these: HT-29, 96 h. In short, it runs like this:
as §1
On to `C=C(C)[C@@H]1CC[C@]2(COC(=O)NCCC)CC[C@]3(C)[C@H](CC[C@@H]4[C@@]5(C)CC[C@H](O)C(C)(C)[C@@H]5CC[C@]43C)[C@@H]12`, for which the EC50 was 16.3 µM.

The compound `C=C(C)[C@@H]1CC[C@]2(COC(=O)NCCCCCC)CC[C@]3(C)[C@H](CC[C@@H]4[C@@]5(C)CCC(=O)C(C)(C)[C@@H]5CC[C@]43C)[C@@H]12` displayed a 50% effective concentration (EC50) above 30 µM.

Regarding `C=C(C)[C@@H]1CC[C@]2(COC(=O)NCCCC)CC[C@]3(C)[C@H](CC[C@@H]4[C@@]5(C)CCC(=O)C(C)(C)[C@@H]5CC[C@]43C)[C@@H]12`, the concentration for a half-maximal effect (EC50) was above 30 µM.

In the case of `C=C(C)[C@@H]1CC[C@]2(COC(=O)NCC)CC[C@]3(C)[C@H](CC[C@@H]4[C@@]5(C)CC[C@H](O)C(C)(C)[C@@H]5CC[C@]43C)[C@@H]12`, the concentration giving a half-maximal response (EC50) is above 30 µM.

`C=C(C)[C@@H]1CC[C@]2(COC(=O)NCCC)CC[C@]3(C)[C@H](CC[C@@H]4[C@@]5(C)CCC(=O)C(C)(C)[C@@H]5CC[C@]43C)[C@@H]12` registered an EC50 above 30 µM.

Tested on in a further assay: not listed separately
As to the kind of experiment: Cytotoxicity against mouse NIH/3T3 cells after 96 hrs by SRB assay. Type of assay: cell-based, NIH3T3. Particulars: Mus musculus, NIH3T3, 96 h; read-out: EC50. The gist of the method:
as §1
Turning to `C=C(C)[C@@H]1CC[C@]2(COC(=O)NCCC)CC[C@]3(C)[C@H](CC[C@@H]4[C@@]5(C)CC[C@H](O)C(C)(C)[C@@H]5CC[C@]43C)[C@@H]12`, the EC50 is 7.3 µM.

As for `C=C(C)[C@@H]1CC[C@]2(COC(=O)NCCCCCC)CC[C@]3(C)[C@H](CC[C@@H]4[C@@]5(C)CCC(=O)C(C)(C)[C@@H]5CC[C@]43C)[C@@H]12`, the EC50 is above 30 µM.

As for `C=C(C)[C@@H]1CC[C@]2(COC(=O)NCCCC)CC[C@]3(C)[C@H](CC[C@@H]4[C@@]5(C)CCC(=O)C(C)(C)[C@@H]5CC[C@]43C)[C@@H]12`, the concentration giving a half-maximal response (EC50) was above 30 µM.

For the compound `C=C(C)[C@@H]1CC[C@]2(COC(=O)NCC)CC[C@]3(C)[C@H](CC[C@@H]4[C@@]5(C)CC[C@H](O)C(C)(C)[C@@H]5CC[C@]43C)[C@@H]12`, the EC50 is 8.8 µM.

As for `C=C(C)[C@@H]1CC[C@]2(COC(=O)NCCC)CC[C@]3(C)[C@H](CC[C@@H]4[C@@]5(C)CCC(=O)C(C)(C)[C@@H]5CC[C@]43C)[C@@H]12`, the EC50 was above 30 µM.

Another assay concerns HeLa. As to the kind of experiment: Cytotoxicity against human HeLa cells after 96 hrs by SRB assay. Type of assay: functional, cell-based.
Details: not given
In short, it runs like this:
as §1
`C=C(C)[C@@H]1CC[C@]2(COC(=O)NCCC)CC[C@]3(C)[C@H](CC[C@@H]4[C@@]5(C)CC[C@H](O)C(C)(C)[C@@H]5CC[C@]43C)[C@@H]12`: a half-maximal effect (EC50) was put at 9.4 µM.

`C=C(C)[C@@H]1CC[C@]2(COC(=O)NCCCCCC)CC[C@]3(C)[C@H](CC[C@@H]4[C@@]5(C)CCC(=O)C(C)(C)[C@@H]5CC[C@]43C)[C@@H]12` yielded an EC50 above 30 µM.

On to `C=C(C)[C@@H]1CC[C@]2(COC(=O)NCCCC)CC[C@]3(C)[C@H](CC[C@@H]4[C@@]5(C)CCC(=O)C(C)(C)[C@@H]5CC[C@]43C)[C@@H]12`, for which the EC50 is above 30 µM.

`C=C(C)[C@@H]1CC[C@]2(COC(=O)NCC)CC[C@]3(C)[C@H](CC[C@@H]4[C@@]5(C)CC[C@H](O)C(C)(C)[C@@H]5CC[C@]43C)[C@@H]12` yielded an EC50 above 30 µM.

The compound `C=C(C)[C@@H]1CC[C@]2(COC(=O)NCCC)CC[C@]3(C)[C@H](CC[C@@H]4[C@@]5(C)CCC(=O)C(C)(C)[C@@H]5CC[C@]43C)[C@@H]12` had a concentration giving a half-maximal response (EC50) above 30 µM.

Tested on in the next assay: not listed separately
As to the kind of experiment: Cytotoxicity against human 518A2 cells after 96 hrs by SRB assay. The conditions noted are these: Homo sapiens, 518A2, 96 h; read-out: EC50. Type of assay: functional, cell-based. In short, it runs like this: as §1
Consider `C=C(C)[C@@H]1CC[C@]2(COC(=O)NCCC)CC[C@]3(C)[C@H](CC[C@@H]4[C@@]5(C)CC[C@H](O)C(C)(C)[C@@H]5CC[C@]43C)[C@@H]12`, for which the 50% effective concentration (EC50) was 15.9 µM.

Consider `C=C(C)[C@@H]1CC[C@]2(COC(=O)NCCCCCC)CC[C@]3(C)[C@H](CC[C@@H]4[C@@]5(C)CCC(=O)C(C)(C)[C@@H]5CC[C@]43C)[C@@H]12`, for which the EC50 was above 30 µM.

For the compound `C=C(C)[C@@H]1CC[C@]2(COC(=O)NCCCC)CC[C@]3(C)[C@H](CC[C@@H]4[C@@]5(C)CCC(=O)C(C)(C)[C@@H]5CC[C@]43C)[C@@H]12`, the concentration for a half-maximal effect (EC50) was above 30 µM.

In the case of `C=C(C)[C@@H]1CC[C@]2(COC(=O)NCC)CC[C@]3(C)[C@H](CC[C@@H]4[C@@]5(C)CC[C@H](O)C(C)(C)[C@@H]5CC[C@]43C)[C@@H]12`, the concentration giving a half-maximal response (EC50) was 12.5 µM.

For the compound `C=C(C)[C@@H]1CC[C@]2(COC(=O)NCCC)CC[C@]3(C)[C@H](CC[C@@H]4[C@@]5(C)CCC(=O)C(C)(C)[C@@H]5CC[C@]43C)[C@@H]12`, the EC50 is above 30 µM.

Broadly, the EC50 is the concentration giving half of the maximal effect.
